The source made the active and inactive calls. No cut-off for these calls is given here.
Tests used:
[1] = target: T1, Pyruvate kinase PKM (Homo sapiens, UniProt P14618); test: Binding affinity to PKM2 in human HL60 cells at 20 uM after overnight incubation by silver staining-based streptavidin-agarose pull-down assay; format: cell-based
Method in brief: (§1)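 HL60 lysate incubated overnight at 4 °C with biotinylated probe, with or without excess free parent compound for competition. Pull-down on streptavidin-agarose, then SDS-PAGE with silver staining, or Western blot with anti-PKM2. Repeated at least three times.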
Target sequence in this assay (P14618 2-531 limits assumed): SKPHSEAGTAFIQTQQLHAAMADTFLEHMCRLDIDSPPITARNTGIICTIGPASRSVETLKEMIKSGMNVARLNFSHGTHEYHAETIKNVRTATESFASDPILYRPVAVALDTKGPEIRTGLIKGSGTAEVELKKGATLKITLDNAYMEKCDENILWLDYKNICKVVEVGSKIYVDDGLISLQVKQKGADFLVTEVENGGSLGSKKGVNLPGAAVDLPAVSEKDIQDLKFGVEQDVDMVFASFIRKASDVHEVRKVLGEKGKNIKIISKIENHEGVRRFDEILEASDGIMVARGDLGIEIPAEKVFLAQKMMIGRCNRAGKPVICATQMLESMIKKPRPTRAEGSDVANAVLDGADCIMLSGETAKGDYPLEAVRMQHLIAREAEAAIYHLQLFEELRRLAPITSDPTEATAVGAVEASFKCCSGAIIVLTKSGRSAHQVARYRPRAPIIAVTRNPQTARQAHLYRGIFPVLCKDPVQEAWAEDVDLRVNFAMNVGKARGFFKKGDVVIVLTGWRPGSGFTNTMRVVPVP

[2] = system: HL-60; test: Effect on PKM2 levels in human HL60 cells at 2.5 to 10 uM after 20 hrs by Western blot method; format: functional, cell-based
[3] = system: HL-60; test: Antiproliferative activity against human HL60 cells at 5 to 20 uM after 24 hrs in presence of shPKM2 by MTT assay; format: functional, cell-based
Method in brief: (§2)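 HL60 transduced with lentiviral shPKM2 or shControl (5 μg/mL Polybrene), selected 72 h in 1 μg/mL puromycin. Stable lines treated with compound or DMSO for 24 h, then viability assayed.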

[4] = system: HL-60; test: Antiproliferative activity against human HL60 cells at 5 to 20 uM after 24 hrs in presence of shControl by MTT assay; format: functional, cell-based; method in brief: as §2
[5] = system: HL-60; test: Antiproliferative activity against human HL60 cells after 48 hrs by MTT assay; format: functional, cell-based
Method in brief: (§3)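 Cells exposed to a range of concentrations for 48 h; proliferation by MTT. Mean ± SEM of six independent experiments. Resistant lines (HL-60/ADR, K562/ADR) held in ADR (printed as 1 μmol/mL) for 10–28 days, then 10 days drug-free before use. SW1990 and SH-SY5Y in DMEM + 10% FBS; leukemia lines in medium with 12% FBS. Vehicle 0.1% DMSO.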

[6] = system: HL60/ADR; test: Antiproliferative activity against human HL60/ADR cells after 48 hrs by MTT assay; format: functional, cell-based; method in brief: as §3
[7] = system: K562; test: Antiproliferative activity against human K562 cells after 48 hrs by MTT assay; format: functional, cell-based; method in brief: as §3
[8] = system: K562/Adr; test: Antiproliferative activity against human K562/ADR cells after 48 hrs by MTT assay; format: functional, cell-based; method in brief: as §3
[9] = (§4) Antiproliferative activity against human K562/G cells after 48 hrs by MTT assay; format: functional, cell-based; details: K562, 48 h; method in brief: as §3
[10] = species on record: Homo sapiens; test: as §4; format: functional, cell-based; method in brief: as §3
[11] = system: SW1990; test: Antiproliferative activity against human SW1990 cells after 48 hrs by MTT assay; format: functional, cell-based; method in brief: as §3
[12] = system: SH-SY5Y; test: Antiproliferative activity against human SH-SY5Y cells after 48 hrs by MTT assay; format: functional, cell-based; method in brief: as §3
[13] = Toxicity in zebrafish embryo xenografted with human HL60 cells assessed as mortality at 20 ug/ml relative to control; format: organism-based, Danio rerio; details: read-out: Activity
Method in brief: (§5)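 Zebrafish embryos at 2 dpf were injected in the yolk sac with about 300 HL60 cells prelabelled with CM-Dil. Nine injected groups were then exposed to drug at a range of dosages for 3 days, with saline as the negative control. Survival and mortality were scored against the control group, and treated versus control animals were compared by Kaplan–Meier analysis.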

[14] = Toxicity in zebrafish embryo xenografted with human HL60 cells assessed as survival rate at <= 10 ug/ml treated for 3 days relative to control; format: organism-based, Danio rerio; method in brief: as §5
[15] = system: HL-60; test: Antitumor activity against human HL60 cells xenografted in zebrafish embryo assessed as decrease in cell dissemination measured after 3 days of incubation by CM-Dil staining-based microscopic method; format: functional
Method in brief: (§6)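 HL60 cells labelled with CM-Dil; about 300 cells injected into yolk sac of embryos at 2 dpf. Embryos kept in compound (1, 3, 10 μg/mL), cytarabine 200 μg/mL or saline for 3 days. Embryos showing dissemination counted by microscopy, 15 larvae per group. Average ± SD of three independent assays; unpaired Student's t test.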

[16] = system: HL-60; test: Antitumor activity against human HL60 cells xenografted in zebrafish embryo assessed as inhibition of cell proliferation at 10 ug/ml measured after 3 days of incubation by CM-Dil staining-based microscopic method relative to control; format: functional; method in brief: as §6
[17] = system: HL-60; test: Antitumor activity against human HL60 cells xenografted in zebrafish embryo assessed as inhibition of cell migration at 10 ug/ml measured after 3 days of incubation by CM-Dil staining-based microscopic method relative to control; format: functional; method in brief: as §6
[18] = target: T1, Pyruvate kinase PKM; test: Binding affinity to PKM2 in human HL60 cells at 20 uM after overnight incubation in presence of 200 to 400 uM MCL by silver staining-based streptavidin-agarose pull-down assay; format: cell-based; method in brief: as §1
Target sequence in this assay (P14618 2-531 limits assumed): as above

[19] = target: T1, Pyruvate kinase PKM; test: Binding affinity to PKM2 in human HL60 cells at 20 uM after overnight incubation by Western blot method; format: cell-based; method in brief: as §1
Target sequence in this assay (P14618 2-531 limits assumed): as above

[20] = target: T1, Pyruvate kinase PKM; test: Binding affinity to recombinant human PKM2 expressed in Escherichia coli BL21 after overnight incubation by Western blot method
Method in brief: (§7)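 Recombinant PKM1 or PKM2 incubated overnight at 4 °C with biotinylated probe. Biotin adduct detected by Western blot with streptavidin-HRP; loading checked by anti-PKM1/PKM2 blot. Repeated at least three times.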
Target sequence in this assay (P14618 2-531 limits assumed): as above

[21] = target: T1, Pyruvate kinase PKM; test: Binding affinity to recombinant human PKM1 expressed in Escherichia coli BL21 after overnight incubation by Western blot method; method in brief: as §7
Target sequence in this assay (P14618 2-531 limits assumed): as above

[22] = target: T1, Pyruvate kinase PKM; test: Binding affinity to recombinant human PKM2 at C424 residue expressed in Escherichia coli BL21 after 60 mins by Western blot method
Target sequence in this assay (P14618 2-531 limits assumed): as above

[23] = system: Pyruvate kinase PKM (Homo sapiens), P14618 [C424S]; test: Binding affinity to recombinant human PKM2 C424S mutant expressed in Escherichia coli BL21 after 60 mins by Western blot method
Sequence of Pyruvate kinase PKM (Homo sapiens), P14618 [C424S] (P14618 whole entry C424S): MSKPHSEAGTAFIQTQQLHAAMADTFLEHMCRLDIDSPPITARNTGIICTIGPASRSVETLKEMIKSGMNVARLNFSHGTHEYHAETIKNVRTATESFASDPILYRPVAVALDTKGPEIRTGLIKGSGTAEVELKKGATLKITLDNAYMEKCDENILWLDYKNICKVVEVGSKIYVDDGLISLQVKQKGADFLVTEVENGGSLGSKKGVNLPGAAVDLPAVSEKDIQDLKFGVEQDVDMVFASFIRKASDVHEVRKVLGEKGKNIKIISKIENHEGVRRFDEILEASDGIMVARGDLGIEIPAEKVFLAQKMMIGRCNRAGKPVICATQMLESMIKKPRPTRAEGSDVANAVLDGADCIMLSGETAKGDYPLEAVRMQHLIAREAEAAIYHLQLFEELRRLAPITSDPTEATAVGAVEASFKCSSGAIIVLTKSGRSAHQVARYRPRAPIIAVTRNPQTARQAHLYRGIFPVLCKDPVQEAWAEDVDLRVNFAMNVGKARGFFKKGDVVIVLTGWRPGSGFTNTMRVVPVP

[24] = target: T1, Pyruvate kinase PKM; test: Irreversible binding affinity to recombinant human PKM2 expressed in Escherichia coli BL21 at 20 uM incubated for 2 to 150 mins
Method in brief: (§8)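 PKM2 (0.25 μM) incubated with biotinylated probe (20 μM, and other concentrations) for varying times. Time-dependent binding curves fitted for observed rate constants (Kobs) at each concentration. Kobs plotted against concentration to derive kact and Ki under an irreversible-binding model.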

[25] = target: T1, Pyruvate kinase PKM; test: Irreversible binding affinity to recombinant human PKM2 expressed in Escherichia coli BL21; method in brief: as §8
[26] = target: T1, Pyruvate kinase PKM; test: Irreversible binding affinity to recombinant human PKM2 expressed in Escherichia coli BL21 assessed as ratio of Kact to Ki; method in brief: as §8
[27] = system: HL-60; test: Antitumor activity against human HL60 cells xenografted in zebrafish embryo assessed as inhibition of cell proliferation at 200 ug/ml measured after 3 days of incubation by CM-Dil staining-based microscopic method relative to control; format: functional; method in brief: as §6
[28] = system: HL-60; test: Antitumor activity against human HL60 cells xenografted in zebrafish embryo assessed as inhibition of cell migration at 200 ug/ml measured after 3 days of incubation by CM-Dil staining-based microscopic method relative to control; format: functional; method in brief: as §6

CC1=C2CC[C@@](C)(OC(=O)CCCc3cn(CCOCCOCCOCCNC(=O)CCCC[C@H]4SC[C@H]5NC(=O)N[C@H]54)nn3)[C@@H]2[C@H]2OC(=O)[C@@H](C)[C@@H]2CC1
Activity [1]: inactive

C=C1C(=O)O[C@H]2[C@H]1CCC(C)=C1CC[C@@](C)(O)[C@@H]12
Activity [2]: inactive
Activity [3]: inactive
Activity [4]: Active

CC1=C2CC[C@@](C)(O)[C@@H]2[C@H]2OC(=O)[C@@H](CN(C)C)[C@@H]2CC1.O=C(O)/C=C/C(=O)O
Activity [5]: Dose-dependent effect
IC50 ([5]; HL-60, 48 h): 3.9 to 16.2 µM
IC90 ([5]; HL-60, 48 h): 16.4 to 54.1 µM
Activity [6]: Dose-dependent effect
IC50 [6]: 3.9 to 16.2 µM
IC90 [6]: 16.4 to 54.1 µM
Activity [7]: Dose-dependent effect
IC50 ([7]; K562, 48 h): 3.9 to 16.2 µM
IC90 ([7]; K562, 48 h): 16.4 to 54.1 µM
Activity [8]: Dose-dependent effect
IC50 [8]: 3.9 to 16.2 µM
IC90 [8]: 16.4 to 54.1 µM
IC50 [9]: 3.9 to 16.2 µM
IC90 [9]: 16.4 to 54.1 µM
Activity [10]: Dose-dependent effect
Activity [11]: Dose-dependent effect
IC50 ([11]; SW1990, 48 h): 3.9 to 16.2 µM
IC90 ([11]; SW1990, 48 h): 16.4 to 54.1 µM
Activity [12]: Dose-dependent effect
IC50 [12]: 3.9 to 16.2 µM
IC90 [12]: 16.4 to 54.1 µM
mortality at 20 ug/ml [13]: 80%
survival at 72 h [14]: 100%
Activity [15]: Dose-dependent effect
inhibition (INH) [16]: 56.44%
inhibition (INH) [17]: 58.1%

C=C1C(=O)O[C@H]2[C@H]1CCC(C)=C1CC[C@@](C)(OC(=O)CCCc3cn(CCOCCOCCOCCNC(=O)CCCC[C@H]4SC[C@H]5NC(=O)N[C@H]54)nn3)[C@@H]12
Activity [1]: Active
Activity [18]: inactive
Activity [19]: Active
Activity [20]: Active
Activity [21]: inactive
Activity [22]: Active
Activity [23]: inactive
K [24]: 0.033 min⁻¹
Activity ([24]; TDE = time-dependent effect): Tde
Kact [25]: 0.031 min⁻¹
Ki [25]: 0.05 µM
Ratio [26]: 1.03 ×10⁴ /M/s

Nc1ccn([C@@H]2O[C@H](CO)[C@@H](O)[C@@H]2O)c(=O)n1 [CYTARABINE]
inhibition (INH) [27]: 43.28%
inhibition (INH) [28]: 44.04%

Reference: ChEMBL document CHEMBL4184316 (J Med Chem, 2018)
